Measured values from ChEMBL document CHEMBL3576783, “Synthesis and evaluation of 1,2,4-triazolo[1,5-a]pyrimidines as antibacterial agents against Enterococcus faecium” (J Med Chem, 2015).
Values after ≈ are worked out from the molar mass of the structure shown. Active and inactive are the calls of the source. The calls are words filed in the database; no cut-off is given here.

What was measured:
[1] = tested on: Enterococcus faecium; assay: Antibacterial activity against vancomycin-susceptible Enterococcus faecium 119-39A assessed as bacterial growth inhibition after 16-20 hrs by broth microdilution method; format: functional
Summary of the method: (§1)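 CLSI broth microdilution in cation-adjusted Mueller Hinton II broth, triplicate. Cultures grown to OD600 about 0.60-0.80, diluted 100-fold; final inoculum 5×10^5 CFU/mL. Compounds from 5 mg/mL DMSO stock diluted in medium, final 2% (v/v) DMSO plus 0.25% (v/v) glacial acetic acid. Incubated 35 °C, 16-20 h, then MIC read.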

[2] = tested on: Enterococcus faecium; assay: Antibacterial activity against vancomycin and teicoplanin-resistant Enterococcus faecium ATCC 700221 isolated from human faeces assessed as bacterial growth inhibition after 16-20 hrs by broth microdilution method; format: functional; conditions: ATCC 700221, Feces
Summary of the method: as §1, with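 “Broth” for “CLSI broth”, “broth, run to CLSI method,” for “broth,”, “Cells” for “Cultures”, “~0.60-0.80,” for “about 0.60-0.80,”, “stocks” for “stock”, “°C for” for “°C,”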

[3] = tested on: Liver; assay: Half life in human liver S9 at 10 uM after 60 mins by UPLC analysis; format: ADME, subcellular, Liver S9 fraction; conditions: s9, 1 h
Summary of the method: (§2)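 Pooled human liver S9 (1 mg/mL) with 1 mM NADPH and 10 μM compound in sodium phosphate buffer (0.20 M phosphate, 0.15 M NaCl, pH 7.4), 37 °C for 60 min. Six time points quenched in acetonitrile with internal standard, analysed by UPLC-MRM. Half-life taken from first-order rate constant; CLint scaled with 45 mg protein/g liver and 20 g liver/kg. Run in duplicate.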

[4] = tested on: Enterococcus faecium; assay: Inhibition of peptidoglycan synthesis in Enterococcus faecium NCTC 7171 assessed as decrease in D-[2,3-3H]-alanine incorporation at 8 ug/ml after 120 mins by liquid scintillation counting analysis; format: functional, organism-based
Summary of the method: (§3)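 E. faecium NCTC 7171 grown in brain-heart infusion at 37 °C to early-log phase. Tritiated precursor (1 uCi/mL) added and incubated 5 min; compound then added at 8 μg/mL with DMSO negative control, followed by 2 h growth. Samples taken every 20 min, precipitated in 20% ice-cold TCA, filtered, washed with TCA and ethanol, and scintillation-counted in duplicate. Value reported at 120 min.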

[5] = tested on: Enterococcus faecium; assay: Antibacterial activity against copper, erythromycin, teracycline-resistant and vancomycin and teicoplanin-sensitive Enterococcus faecium ATCC BAA2127 assessed as bacterial growth inhibition after 16-20 hrs by broth microdilution method; format: functional; summary of the method: as §1
[6] = tested on: Enterococcus faecium; assay: Inhibition of translation in Enterococcus faecium NCTC 7171 assessed as decrease in L-[4,5-3H]-leucine incorporation into protein at 8 ug/ml after 120 mins by liquid scintillation counting analysis; format: functional, organism-based; summary of the method: as §3
[7] = tested on: Enterococcus faecium; assay: Inhibition of transcription in Enterococcus faecium NCTC 7171 assessed as decrease in [5,6-3H]-uridine incorporation into RNA at 8 ug/ml after 120 mins by liquid scintillation counting analysis; format: functional, organism-based; summary of the method: as §3
[8] = tested on: Enterococcus faecium; assay: microbe, parasite or virus in culture; conditions: NCTC 7171
[9] = Induction of hemolysis in RBC (unknown origin) at 64 ug/ml; conditions: erythrocytes
[10] = Apparent intrinsic clearance in human liver S9 at 10 uM after 60 mins by UPLC analysis; format: ADME, subcellular, Liver S9 fraction; conditions: read-out: CLH(app); summary of the method: as §2
[11] = tested on: Escherichia coli; assay: Effect on beta-galactosidase reporter gene translation in Escherichia coli S30 extract by transcription/translation assay; format: functional
[12] = tested on: Enterococcus faecium; assay: Inhibition of DNA replication in Enterococcus faecium NCTC 7171 assessed as decrease in [methyl-3H]-thymidine incorporation into DNA at 8 ug/ml after 120 mins by liquid scintillation counting analysis; format: functional, organism-based; summary of the method: as §3
[13] = tested on: Enterococcus faecium; assay: Antibacterial activity against Enterococcus faecium C38 assessed as bacterial growth inhibition after 16-20 hrs by broth microdilution method; format: functional; summary of the method: as §1
[14] = tested on: Plasma; assay: Plasma protein binding in human at 10 uM by rapid equilibrium dialysis method; format: ADME, cell-free
Summary of the method: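 Human plasma centrifuged to clear particulates, spiked with compound to final 10 μM in 0.1% DMSO. Dialysed against 0.1 M sodium phosphate buffer, pH 7.4, at 37 °C overnight with shaking in a rapid equilibrium dialysis device. Buffer and plasma sides extracted with acetonitrile containing internal standard and analysed by UPLC-MRM. Binding calculated as (Cp−Cf)/Cp×100.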

[15] = tested on: Staphylococcus aureus; assay: Inhibition of Staphylococcus aureus PBP2a up to 100 ug/ml by BIOCILLIN FL based fluorescence analysis
Summary of the method: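 Recombinant purified PBP2a (final 2 μM) preincubated with inhibitor in 25 mM Hepes, 1 M NaCl, pH 7.0, 37 °C, 10 min. BOCILLIN FL (final 20 μM) then added for 10 min at 37 °C. Samples boiled in SDS buffer and run on 12% SDS-PAGE. Fluorescent bands scanned and quantified against a no-inhibitor control.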

[16] = tested on: Enterococcus faecium; assay: Antibacterial activity against Enterococcus faecium C68 assessed as bacterial growth inhibition after 16-20 hrs by broth microdilution method; format: functional; summary of the method: as §1
[17] = tested on: BL21-DE3; assay: Inhibition of Enterococcus faecium D63r PBP5fm expressed in Escherichia coli BL21 (DE3) cells up to 100 ug/ml after 10 to 20 mins by BIOCILLIN FL-based fluorescence assay
Summary of the method: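 Recombinant PBP5fm lacking the signal peptide, expressed in E. coli BL21(DE3) and purified by anion-exchange then chelating chromatography. Enzyme (40 μM) preincubated with inhibitor in 25 mM Hepes, 1 M NaCl, pH 7.0 at 37 °C for 20 min. BOCILLIN FL (30 μM) then added for a further 20 min. Bands resolved on 12% SDS-PAGE and fluorescence quantified against a no-inhibitor control.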

[18] = tested on: Enterococcus faecium; assay: Antibacterial activity against Enterococcus faecium C9 assessed as bacterial growth inhibition after 16-20 hrs by broth microdilution method; format: functional; summary of the method: as §1
[19] = tested on: Staphylococcus aureus; assay: Antibacterial activity against Staphylococcus aureus ATCC 29213 assessed as bacterial growth inhibition after 16-20 hrs by broth microdilution method; format: functional, organism-based
Summary of the method: (§4)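 CLSI broth microdilution in cation-adjusted Mueller Hinton II broth, run in triplicate. Cultures grown to OD600 about 0.60-0.80, diluted 100-fold, final inoculum 5×10^5 CFU/mL. Compounds diluted from 5 mg/mL DMSO stocks; final 2% (v/v) DMSO plus 0.25% (v/v) glacial acetic acid. Plates incubated at 35 °C for 16-20 h before reading the MIC.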

[20] = tested on: Pseudomonas aeruginosa; assay: Antibacterial activity against Pseudomonas aeruginosa ATCC 27853 assessed as bacterial growth inhibition after 16-20 hrs by broth microdilution method; format: functional, organism-based; summary of the method: as §4
[21] = tested on: Klebsiella pneumoniae; assay: Antibacterial activity against Klebsiella pneumoniae ATCC 700603 assessed as bacterial growth inhibition after 16-20 hrs by broth microdilution method; format: functional, organism-based; summary of the method: as §4
[22] = tested on: Enterobacter sp.; assay: Antibacterial activity against Enterobacter sp. assessed as bacterial growth inhibition after 16-20 hrs by broth microdilution method; format: functional, organism-based; summary of the method: as §4
[23] = tested on: Acinetobacter baumannii; assay: Antibacterial activity against Acinetobacter baumannii ATCC 17961 assessed as bacterial growth inhibition after 16-20 hrs by broth microdilution method; format: functional, organism-based; summary of the method: as §4

Compound | MIC [1] [µg/mL] | MIC [2] [µg/mL] | t1/2 [3] [min] | MIC [5] [µg/mL] | MBC [8] [µg/mL] | MIC [8] [µg/mL] | Activity [9] [%] | CLint scaled at 10 µM [10] [mL/min/kg] | MIC [13] [µg/mL] | PPB [14] [%] | inhibition [15] | MIC [16] [µg/mL] | inhibition [17] | MIC [18] [µg/mL] | also measured
CC1=C(C(N)=O)C(c2ccc(N(C)C)cc2)n2nc(SCc3ccccc3)nc2N1 (stereo not given) | 4 (≈ 9.51 µM) | 4 (≈ 9.51 µM) | > 60 | 4 (≈ 9.51 µM) | 32 (≈ 76.1 µM) | 4 (≈ 9.51 µM) | 2 | < 10.4 | 16 (≈ 38 µM) | 97.6 |  |  |  |  | inhibition [4]: Active; inhibition [6]: inactive; inhibition [7]: inactive; Activity [11]: inactive; inhibition [12]: inactive
CC1=C(C(N)=O)C(c2ccc(N(C)C)cc2)n2nc(SCc3ccc(C#N)cc3)nc2N1 (stereo not given) | 8 (≈ 18 µM) | 8 (≈ 18 µM) | > 60 |  | 16 (≈ 35.9 µM) |  | 1 | < 10.4 | 16 (≈ 35.9 µM) | 96.8 | inactive | 4 (≈ 8.98 µM) | inactive | 4 (≈ 8.98 µM) | 
CC1=C(C(N)=O)C(c2ccc(OC(C)C)cc2)n2nc(SCc3ccccc3)nc2N1 (stereo not given) |  | 8 (≈ 18.4 µM) | 57 | 16 (≈ 36.7 µM) |  | 4 (≈ 9.18 µM) | < 1 | 10.9 | 32 (≈ 73.5 µM) |  |  |  |  |  | 
CC1=C(C(N)=O)C(c2ccc(C(C)C)cc2)n2nc(SCc3ccccc3)nc2N1 (stereo not given) | 4 (≈ 9.53 µM) |  | 56 | 4 (≈ 9.53 µM) | 32 (≈ 76.3 µM) | 8 (≈ 19.1 µM) | 22 | 11.1 | 16 (≈ 38.1 µM) | 98.7 | inactive | 16 (≈ 38.1 µM) | inactive | 16 (≈ 38.1 µM) | inhibition [19]: inactive; inhibition [20]: inactive; inhibition [21]: inactive; inhibition [22]: inactive; inhibition [23]: inactive
CN[C@H](CC(C)C)C(=O)N[C@H]1C(=O)N[C@@H](CC(N)=O)C(=O)N[C@H]2C(=O)N[C@H]3C(=O)N[C@H](C(=O)N[C@H](C(=O)O)c4cc(O)cc(O)c4-c4cc3ccc4O)[C@H](O)c3ccc(c(Cl)c3)Oc3cc2cc(c3O[C@@H]2O[C@H](CO)[C@@H](O)[C@H](O)[C@H]2O[C@H]2C[C@](C)(N)[C@H](O)[C@H](C)O2)Oc2ccc(cc2Cl)[C@H]1O [VANCOMYCIN] |  | 16 (≈ 11 µM) |  |  |  |  |  |  | 64 (≈ 44.2 µM) |  |  | 64 (≈ 44.2 µM) |  |  | 
